Rows were chosen to be rich in hits. Some 29% of all compounds tested hit in one or more screens of this group.
CYP2C19 act – activators of human cytochrome P450 2C19; P33261; recombinant CYP2C19, luciferin-H EGE luminescence; active compounds read high; 0 = fully inhibited enzyme, 1 = untreated enzyme; activation factor at 5 µM; 96,000 tested, under 10 active;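 active = activation factor of at least 2 at 5 µM in the primary screen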;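 also: 0 = wells with 2.5 mM tranylcypromine and 1 = vehicle-only wells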
Target sequence (P33261 whole entry, looked up): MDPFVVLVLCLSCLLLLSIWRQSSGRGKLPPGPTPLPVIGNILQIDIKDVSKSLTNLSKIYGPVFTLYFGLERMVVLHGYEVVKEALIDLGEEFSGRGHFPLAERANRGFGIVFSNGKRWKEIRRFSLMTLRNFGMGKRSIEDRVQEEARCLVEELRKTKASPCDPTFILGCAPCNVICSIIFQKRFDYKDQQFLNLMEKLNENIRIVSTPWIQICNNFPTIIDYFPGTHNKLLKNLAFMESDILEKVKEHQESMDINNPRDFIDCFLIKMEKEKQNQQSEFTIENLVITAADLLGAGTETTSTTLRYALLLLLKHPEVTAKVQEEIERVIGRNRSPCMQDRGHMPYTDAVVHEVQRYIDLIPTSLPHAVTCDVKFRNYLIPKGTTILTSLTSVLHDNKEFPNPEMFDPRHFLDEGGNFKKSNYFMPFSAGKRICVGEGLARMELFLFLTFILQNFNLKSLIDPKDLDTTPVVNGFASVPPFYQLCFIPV
tolC growth inh – E. coli tolC mutant growth inhibition. E. coli BW25113 tolC mutant growth, OD615. growth inhibition, % at 10 µM (by protocol). hit rate 2.2% among 65,000. AID 573;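 active = growth inhibition at or above a cutoff equal to the mean over every tested compound plus 3 SD, cut at about 60% in these data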;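 also: growth measured after 20 h incubation at 37 °C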
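signal = optical density read at 615 nm | test system = E. coli ΔtolC::kan strain BW25113 | timing = 20 h compound exposure of bacteria at 37 °C | buffer or medium = LB medium plus 50 µg/mL kanamycin | compound dosing = 10 µM final, single dose | evaluation = % inhibition of E. coli growth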
CYP2C19 inhib – blocks human cytochrome P450 2C19 | P33261 | CYP2C19 Supersomes, luciferin-H EGE luminescence, 30 min | inhibition, % at 5 µM | hit rate 21% among 96,000 | AID 778;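 active = CYP2C19 inhibition above a set limit at 5 µM in the primary screen, cut at about 50% in these data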;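 also: plate controls were negative control wells for no effect and 2.5 mM tranylcypromine positive control for full effect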
CYP2C9 inhib – inhibitors of human CYP2C9 | CYP2C9 Supersomes, luciferin-H conversion, luminescence | inhibition, % at 5 µM | AID 777 | hit rate 20% among 96,000;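 active = blocking of liver enzyme CYP2C9 beyond about 50% at 5 µM, limit read from the data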
Ecoli WT expand – E. coli BW25113 growth inhibition, expanded screen | OD600 absorbance | growth inhibition, % at 100 µM | hit rate 0.15% among 98,000 | AID 710;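 active = growth inhibition above about 50% at one test dose, limit read from the data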;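 also: growth measured after 20 h incubation at 37 °C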
CYP2C9 activ – increases human cytochrome P450 2C9 activity | activation factor at 5 µM | recombinant CYP2C9, luciferin-H conversion, luminescence; active compounds read high; factor 1 = untreated enzyme, 0 = blocked | P11712 | hit rate 1.4% among 96,000;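 active = activation factor of 2 or more for CYP2C9 at a 5 µM dose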;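 also: 0 = sulfaphenazole-blocked wells and 1 = vehicle-only wells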
* marks the source's active call; other numbers are inactive results.

For CN(C)c1ccc(CNC(=O)C2CCN(S(=O)(=O)c3ccc4c(c3)CCC(=O)N4)CC2)cc1 the results were CYP2C19 act 1, tolC growth inh -4, CYP2C19 inhib -2, CYP2C9 inhib 14, Ecoli WT expand 5 and CYP2C9 activ 0.9.
`CCn1c(=O)cc(SCC(=O)N(C)Cc2ccccc2)c2ccccc21` gave CYP2C19 act 0.4, CYP2C19 inhib 56*, CYP2C9 inhib -98, Ecoli WT expand 4 and CYP2C9 activ 2*.
`Cc1nnc(Sc2nc3c(c(=O)[nH]c(=O)n3C)n2CCCc2ccccc2)s1` gave CYP2C19 act 0.7, tolC growth inh -14, CYP2C19 inhib 27, CYP2C9 inhib 60*, Ecoli WT expand -3 and CYP2C9 activ 0.4.
Screening COc1ccc(N(CC(=O)Nc2ccccc2C(=O)NCCc2ccccc2)S(C)(=O)=O)cc1OC returned CYP2C19 act 0.2, CYP2C19 inhib 82*, CYP2C9 inhib 99*, Ecoli WT expand 1 and CYP2C9 activ 0.
For Cc1n[nH]c(=S)n1/N=C/c1ccccc1OCc1ccc(Cl)cc1 the results were CYP2C19 act 1.2, CYP2C19 inhib -22, CYP2C9 inhib 11, Ecoli WT expand 1 and CYP2C9 activ 0.9.
`COc1ccc(S(=O)(=O)N(C)CC(=O)N2CCN(Cc3ccccc3)CC2)cc1C` gave CYP2C19 act 0.7, CYP2C19 inhib 32, CYP2C9 inhib -137, Ecoli WT expand -2 and CYP2C9 activ 2.4*.
Fc1ccc(CN2CCCCCC2)c(F)c1 was read as CYP2C19 act 0.7, tolC growth inh -19, CYP2C19 inhib 26, CYP2C9 inhib 44, Ecoli WT expand 9 and CYP2C9 activ 0.6.
COc1cccc(NC(=O)CCNC(=O)Cn2ccc3ccccc3c2=O)c1 was read as CYP2C19 act 0.7, CYP2C19 inhib 35, CYP2C9 inhib 71*, Ecoli WT expand -3 and CYP2C9 activ 0.3.
Screening CCn1nnnc1-c1ccc(OC)c(S(=O)(=O)Nc2ccc(C)c(C)c2)c1 returned CYP2C19 act 0.5, CYP2C19 inhib 49, CYP2C9 inhib 62*, Ecoli WT expand 3 and CYP2C9 activ 0.4.
Screening CCn1c(SC)nnc1-c1sc2cc(Cl)ccc2c1Cl returned CYP2C19 act 0.6, tolC growth inh 77*, CYP2C19 inhib 36, CYP2C9 inhib -35, Ecoli WT expand -7 and CYP2C9 activ 1.4.
`O=C1NC(NS(=O)(=O)c2ccccc2)(C(F)(F)F)C(=O)N1Cc1cccnc1` (stereo unspecified) gave CYP2C19 act 1, tolC growth inh -22, CYP2C19 inhib 3, CYP2C9 inhib 67*, Ecoli WT expand -8 and CYP2C9 activ 0.3.
`Cc1nc(SCC(=O)CC(=O)OC(C)C)c(C#N)c(C)c1C` gave CYP2C19 act 0.4, tolC growth inh 9, CYP2C19 inhib 64*, CYP2C9 inhib 23, Ecoli WT expand 9 and CYP2C9 activ 0.8.
`COc1ccc(OC)c(-c2nc(C(N)=O)c3[nH]c(=O)n(-c4ccc(F)cc4)c3n2)c1` gave CYP2C19 act 0.8, tolC growth inh 24, CYP2C19 inhib 18, CYP2C9 inhib 54*, Ecoli WT expand -10 and CYP2C9 activ 0.5.
CCCCC(=O)Nc1sc2c(c1C(N)=O)CCC2 was read as CYP2C19 act 0.5, tolC growth inh 15, CYP2C19 inhib 47, CYP2C9 inhib 77*, Ecoli WT expand 6 and CYP2C9 activ 0.2.
`O=c1c2c(nc3cc(-c4cccc(Cl)c4)[nH]n13)CCC2` gave CYP2C19 act 1, CYP2C19 inhib 2, CYP2C9 inhib 7, Ecoli WT expand 3 and CYP2C9 activ 0.9.
Screening C=CCC(CC=C)(NC(=O)c1ccccc1C)c1ccccc1 returned CYP2C19 act 0.5, CYP2C19 inhib 51*, CYP2C9 inhib 23, Ecoli WT expand -10 and CYP2C9 activ 0.8.
Cn1c(=O)c2c(nc(SCc3cccnc3)n2Cc2ccc(F)cc2)n(C)c1=O was read as CYP2C19 act 0.7, tolC growth inh 16, CYP2C19 inhib 26, CYP2C9 inhib 41, Ecoli WT expand 1 and CYP2C9 activ 0.6.
`CC1CCC(NCc2ccco2)CC1` (stereo unspecified) gave CYP2C19 act 1.2, CYP2C19 inhib -20, CYP2C9 inhib -12, Ecoli WT expand -2 and CYP2C9 activ 1.1.
`CC(=O)OC(C(=O)NCc1ccc(F)cc1)c1ccccn1` (stereo unspecified) gave CYP2C19 act 1.1, CYP2C19 inhib -8, CYP2C9 inhib -17, Ecoli WT expand -1 and CYP2C9 activ 1.2.
Screening S=C1NC(c2ccccc2)=NCN1c1ccccc1 returned CYP2C19 act 0.1, CYP2C19 inhib 95*, CYP2C9 inhib 65*, Ecoli WT expand 4 and CYP2C9 activ 0.4.
For COC(=O)C(=O)Nc1nnc(COc2ccccc2)s1 the results were CYP2C19 act 1.1, CYP2C19 inhib -12, CYP2C9 inhib 3, Ecoli WT expand -12 and CYP2C9 activ 1.
Screening Cc1sc(-c2ccncc2)nc1OC(=O)c1ccccc1 returned CYP2C19 act 0, CYP2C19 inhib 99*, CYP2C9 inhib 96*, Ecoli WT expand 7 and CYP2C9 activ 0.
For CCOc1ccc(OCCN2C(=O)NC3(CCCc4ccccc43)C2=O)cc1 (stereo unspecified) the results were CYP2C19 act 0.8, tolC growth inh 26, CYP2C19 inhib 18, CYP2C9 inhib 45, Ecoli WT expand 1 and CYP2C9 activ 0.6.
Screening Cc1ccc(-c2noc(C3CCCN(C(=O)c4ccc(F)cc4F)C3)n2)cc1 (stereo unspecified) returned CYP2C19 act 0.8, tolC growth inh 39, CYP2C19 inhib 22, CYP2C9 inhib 39, Ecoli WT expand -2 and CYP2C9 activ 0.6.
O=C(Nc1ccc(N2CCN(C(=O)c3ccccc3)CC2)cc1)c1ccc(Br)o1 was read as CYP2C19 act 0.9, tolC growth inh 10, CYP2C19 inhib 10, CYP2C9 inhib 30, Ecoli WT expand -5 and CYP2C9 activ 0.7.
CN(C)S(=O)(=O)Nc1ccc(Oc2ccccc2)cc1 was read as CYP2C19 act 0.1, tolC growth inh 20, CYP2C19 inhib 95*, CYP2C9 inhib 85*, Ecoli WT expand 13 and CYP2C9 activ 0.1.
Screening COC(=O)C1=C(N)Oc2cc(C)n(CCCn3ccnc3)c(=O)c2C1c1cccc(Cl)c1 (stereo unspecified) returned CYP2C19 act 0.2, tolC growth inh -9, CYP2C19 inhib 83*, CYP2C9 inhib 92* and CYP2C9 activ 0.1.
Screening Cn1cc(Cl)c(C(=O)Nc2cccc(Cl)c2Cl)n1 returned CYP2C19 act 0.5, tolC growth inh -13, CYP2C19 inhib 49, CYP2C9 inhib 16, Ecoli WT expand -16 and CYP2C9 activ 0.8.
Screening COC(=O)c1ccc(Cn2nc(C)c(Br)c2C)cc1 returned CYP2C19 act 0, tolC growth inh 18, CYP2C19 inhib 99*, CYP2C9 inhib 70*, Ecoli WT expand 11 and CYP2C9 activ 0.3.
CCOc1ccc(C(C)(O)CN2CCOCC2)cc1 (stereo unspecified) was read as CYP2C19 act 0.9, CYP2C19 inhib 14, CYP2C9 inhib 3, Ecoli WT expand 4 and CYP2C9 activ 1.
Cc1ccc(NC(=O)CCN2CCN(C/C=C/c3ccccc3)CC2)cc1 was read as CYP2C19 act 0.8, CYP2C19 inhib 16, CYP2C9 inhib 13, Ecoli WT expand 2 and CYP2C9 activ 0.9.

Screens from PubChem.
